For test [1], the system named is Escherichia coli. Briefly: Antimicrobial activity against Escherichia coli ATCC 35218 after 24 hrs by broth micro serial dilution method. Type of test: functional. The procedure, abridged:
(§1)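 This was broth microdilution in autoclaved Mueller-Hinton broth. 150 µL of compound per well was serially diluted […], and 50 µL of test organism was added. Plates were incubated 24 h at 37 °C and optical density was read.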

Test [2] has as its system Escherichia coli. Briefly: Antimicrobial activity against Escherichia coli ATCC 35218 assessed as diameter of inhibition zone at 80 uM after 24 hrs by Kirby -Baur disc diffusion method. It counts as functional. The essentials: (§2)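 Kirby-Bauer disc diffusion was used. Acetone stocks (160 µM) were serially doubled down to 80, 40 and 20 µM. 4 µL of each went onto 5 mm sterile paper discs, which were dried 30 min at 50 °C. Inoculum was 1.5 × 10⁸ CFU/mL diluted to 3 × 10² CFU/mL, and 50 µL was spread on Mueller-Hinton agar. After 24 h at 37 °C the inhibition-zone diameter was measured. Ciprofloxacin served as positive control.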
For orientation: In agar diffusion tests the substance spreads into inoculated agar from a disc or well.

In test [3] the test system is Pseudomonas aeruginosa. The test is described as follows: Antimicrobial activity against Pseudomonas aeruginosa ATCC 15499 after 24 hrs by broth micro serial dilution method. It counts as functional. The procedure, abridged:
as §1

Test [4] deals with Pseudomonas aeruginosa. Briefly: Antimicrobial activity against Pseudomonas aeruginosa ATCC 15499 assessed as diameter of inhibition zone at 80 uM after 24 hrs by Kirby -Baur disc diffusion method. Type of test: functional. The procedure, abridged:
as §2

In test [5] the test system is Salmonella typhi. The test is described as follows: Antimicrobial activity against Salmonella typhi ATCC 23564 after 24 hrs by broth micro serial dilution method. Type of test: functional.
In test [6] the test system is Salmonella typhi. The test is described as follows: Antimicrobial activity against Salmonella typhi ATCC 23564 assessed as diameter of inhibition zone at 80 uM after 24 hrs by Kirby -Baur disc diffusion method. It counts as functional. The conditions noted are these: Salmonella enterica subsp. enterica serovar Typhi.
In test [7] the test system is Bacillus cereus. The test is described as follows: Antimicrobial activity against Bacillus cereus MTCC 7350 after 24 hrs by broth micro serial dilution method. It counts as functional. The essentials: as §1
In test [8] the test system is Bacillus cereus. The test is described as follows: Antimicrobial activity against Bacillus cereus MTCC 7350 assessed as diameter of inhibition zone at 80 uM after 24 hrs by Kirby -Baur disc diffusion method. Type of test: functional. The procedure, abridged: as §2
Test [9] concerns Staphylococcus aureus. Briefly: Antimicrobial activity against Staphylococcus aureus ATCC 11632 after 24 hrs by broth micro serial dilution method. Type of test: functional. The essentials:
as §1

Test [10] relates to Staphylococcus aureus. Briefly: Antimicrobial activity against Staphylococcus aureus ATCC 11632 assessed as diameter of inhibition zone at 80 uM after 24 hrs by Kirby -Baur disc diffusion method. Type of test: functional. The essentials:
as §2

Test [11] deals with Mus musculus. The test is described as follows: Antiinflammatory activity in mouse assessed as inhibition of carrageenan-induced increase in paw volume at 200 mg/kg administered 1 hr prior to carrageenan challenge measured after 3 hrs relative to control. It counts as functional. The procedure, abridged:
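Mice were fasted 2 h and placed in groups of five. Controls received saline i.p. Phenylbutazone was given at 100 mg/kg i.p., curcumin at 200 mg/kg i.p., and derivatives at 200 mg/kg. After 1 h, 0.1 mL of 1% carrageenan in saline was injected subplantar into the right hind paw. Paw volume was followed by plethysmometer for 3 h, and % inhibition was calculated as (Vc − Vt)/Vc × 100.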
Background: The carrageenan paw model is a standard test of acute inflammation.

The subject of test [12] is HCT-116. Briefly: Cytotoxicity against human HCT116 cells after 24 hrs by MTT assay. It counts as functional, cell-based. The essentials: (§3)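 The MTT assay seeded 5 × 10⁴ cells per well and grew them 24 h in RPMI 1640 with compound at 2.5–200 µM. Medium without cells was the blank and adriamycin the positive control. MTT was added for 4 h at 37 °C, formazan was solubilised, and absorbance was read at 570 nm. IC50 is the concentration that cuts viability 50% against untreated cells.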
A general note: Tetrazolium dyes change colour on reduction, which living cells bring about.

Test [13] concerns QG-56. Briefly: Cytotoxicity against human QG56 cells after 24 hrs by MTT assay. It counts as functional, cell-based. The essentials:
as §3

For test [14], the system named is HeLa. The test is described as follows: Cytotoxicity against human HeLa cells after 24 hrs by MTT assay. Type of test: functional, cell-based. The procedure, abridged: as §3
Test [15] has as its system HepG2. Briefly: Cytotoxicity against human HepG2 cells after 24 hrs by MTT assay. It counts as functional, cell-based. The procedure, abridged:
as §3

The test system of test [16] is Trichoderma viride. Briefly: Antifungal activity against Trichoderma viride MTCC 1107 after 48 hrs. It counts as functional. The conditions noted are these: MTCC 1107, 48 h.
The test system of test [17] is Trichoderma viride. The test is described as follows: Antifungal activity against Trichoderma viride MTCC 1107 assessed as zone of inhibition at 20 uM after 48 hrs by disc diffusion method. Type of test: functional. The procedure, abridged: (§4)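 Spores from 4-day potato dextrose agar cultures, suspended in sterile water at 1.5 × 10⁵ CFU/mL. 0.2 mL was spread on potato dextrose agar. 5 mm filter-paper discs soaked with test compound were laid on the lawn. Incubation was 48 h at 28 °C, then the inhibition zone was measured in mm. Fluconazole was the positive control and acetone the negative control.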

Test [18] has as its system Trichoderma viride. Briefly: Antifungal activity against Trichoderma viride MTCC 1107 assessed as zone of inhibition at 40 uM after 48 hrs by disc diffusion method. It counts as functional. The conditions noted are these: MTCC 1107, 48 h, read-out: IZ. The essentials: as §4
Test [19] deals with Trichoderma viride. Briefly: Antifungal activity against Trichoderma viride MTCC 1107 assessed as zone of inhibition at 80 uM after 48 hrs by disc diffusion method. Type of test: functional. The settings on record: MTCC 1107, 48 h, read-out: IZ. The procedure, abridged: as §4
The test system of test [20] is Curvularia lunata. Briefly: Antifungal activity against Curvularia lunata MTCC 581 after 48 hrs. It counts as functional. The conditions noted are these: MTCC 581, 48 h.
In test [21] the test system is Curvularia lunata. The test is described as follows: Antifungal activity against Curvularia lunata MTCC 581 assessed as zone of inhibition at 20 uM after 48 hrs by disc diffusion method. It counts as functional. The essentials:
as §4

In test [22] the test system is Curvularia lunata. Briefly: Antifungal activity against Curvularia lunata MTCC 581 assessed as zone of inhibition at 40 uM after 48 hrs by disc diffusion method. Type of test: functional. The conditions noted are these: MTCC 581, 48 h, read-out: IZ. The essentials: as §4
In test [23] the test system is Aspergillus flavus. The test is described as follows: Antifungal activity against Aspergillus flavus MTCC 1021 after 48 hrs. It counts as functional.
Test [24] concerns Curvularia lunata. The test is described as follows: Antifungal activity against Curvularia lunata MTCC 581 assessed as zone of inhibition at 80 uM after 48 hrs by disc diffusion method. Type of test: functional. The conditions noted are these: MTCC 581, 48 h, read-out: IZ. The procedure, abridged:
as §4

The subject of test [25] is Aspergillus flavus. The test is described as follows: Antifungal activity against Aspergillus flavus MTCC 1021 assessed as zone of inhibition at 80 uM after 48 hrs by disc diffusion method. Type of test: functional. The essentials: as §4
In test [26] the test system is Aspergillus niger. Briefly: Antifungal activity against Aspergillus niger MTCC 1108 after 48 hrs. Type of test: functional.
Test [27] deals with Aspergillus niger. Briefly: Antifungal activity against Aspergillus niger MTCC 1108 assessed as zone of inhibition at 80 uM after 48 hrs by disc diffusion method. It counts as functional. The essentials: as §4
[28] abbreviates: Salmonella enterica subsp. enterica serovar Typhi.

≈ marks a conversion by molar mass, not a printed value. Calls of active or inactive are those of the source. The calls are words filed in the database; no cut-off is given here.

Turning to `Nc1ccc(S(N)(=O)=O)cc1`, the MIC result in test [1], in test [3], in test [5] (setting [28]), in test [7] and in [9] was “inactive” in each case. Further, the “diameter of the inhibition zone (DIZ)” value in [2], in [4], in test [6], in [8] and in test [10] was “inactive” throughout.
As for `Cc1cc(C)nc(NS(=O)(=O)c2ccc(N)cc2)n1` [SULFAMETHAZINE], the minimum inhibitory concentration (MIC) in test [1] (ATCC 35218, 24 h) was greater than 160 µM; in test [5] (Salmonella enterica, ATCC 23564, 24 h), greater than 160 µM. For the same compound, the “diameter of the inhibition zone (DIZ)” value in test [2], in test [4], in [6], in test [8] and in [10] was “inactive” throughout. Moreover, the MIC entry in test [3], in test [7] and in test [9] was “inactive” each time.
Regarding `COc1cc(/C=C/c2nn(-c3ccccc3)c(/C=C/c3ccc(O)c(OC)c3)c2/N=N/c2ccc(S(N)(=O)=O)cc2)ccc1O`, the inhibition in vivo at 200 mg/kg in [11] is 22.5%. Besides, the half-maximal inhibitory concentration (IC50) entry in test [12] is “Not Active”; in test [13] it was greater than 100 µM; in test [14], greater than 100 µM; in test [15], “Not Active”. The MIC in [16] is 80 µM (≈ 49.9 µg/mL); in [20], greater than 80 µM. In addition, the “inhibition zone (IZ)” value in [17], in test [21], in test [25] and in [27] was “inactive” in each case. In addition, the zone of inhibition at 40 µM in [18] and in test [22] was 10 mm throughout. Besides, the zone of inhibition at 80 µM in test [19] and in test [24] was 11 mm throughout. For the same compound, the MIC entry in [23], in test [26], in test [1], in test [3], in [5] (setting [28]) and in test [7] was “inactive” in each case. Also, in test [9], the MIC entry is “inactive”. Moreover, the “diameter of the inhibition zone (DIZ)” value in [2], in [4], in test [6], in test [8] and in [10] was “inactive” in each case.
Consider `OC(Cn1cncn1)(Cn1cncn1)c1ccc(F)cc1F` [FLUCONAZOLE], for which the MIC in test [16] is 20 µM (≈ 6.13 µg/mL); in test [20] it was 20 µM (≈ 6.13 µg/mL); in test [23] (MTCC 1021, 48 h) it was greater than 80 µM. Moreover, the zone of inhibition at 20 µM in test [17] (MTCC 1107, 48 h, read-out: IZ) was found to be 21 mm; in test [21] (MTCC 581, 48 h, read-out: IZ), 24 mm. The zone of inhibition at 40 µM in test [18] is 24 mm; in test [22], 27 mm. The zone of inhibition at 80 µM worked out at 29 mm in test [19] and 28 mm in [24]. Further, the “inhibition zone (IZ)” value in [25] and in [27] was “inactive” throughout. In addition, the MIC entry in [26] was “inactive”.

For orientation: MIC means the lowest concentration that inhibits growth of the organism. A word on the inhibition in vivo: it is the relative decrease from the control value, in per cent. One may read the IC50 as the concentration that inhibits the measured activity by half.

(Values after ChEMBL document CHEMBL2384906, “Biological activity, design, synthesis and structure activity relationship of some novel derivatives of curcumin containing sulfonamides” (Eur J Med Chem, 2013).)
